{"data": "Measured values from different studies", "cell line": "HEK293", "read-out": "cell growth or viability", "note": "Each line is one published result; the experiments were not run side by side."}
{"Structure (SMILES)": "CC(=O)O[C@H](C)C(=O)CCCCC[C@@H]1NC(=O)[C@H]2CCCN2C(=O)[C@H](Cc2ccccc2)NC(=O)C(C)(C)NC1=O", "test": "XTT", "IC50": "0.006 µM"}
{"Structure (SMILES)": "CC(=O)SCc1cc(=O)oc2ccc(O)cc12", "test": "MTT", "conditions": "36 h", "IC50": "> 20 µM"}
{"Structure (SMILES)": "COc1cccc2c1C(=O)c1c(O)c3c(c(O)c1C2=O)C[C@@](O)(C(=O)CO)C[C@@H]3O[C@H]1C[C@H](N)[C@H](O)[C@H](C)O1", "test": "MTT", "conditions": "24 h", "IC50": "> 40 µM"}
{"Structure (SMILES)": "C[C@@H](O)C(=O)CCCCC[C@@H]1NC(=O)[C@H]2CCCN2C(=O)[C@H](Cc2ccccc2)NC(=O)C(C)(C)NC1=O", "test": "XTT", "IC50": "0.04 µM"}
{"Structure (SMILES)": "Cc1nc2ccccc2c(O)c1-c1ccc(Cl)cc1", "IC50": "> 10 µM"}
{"Structure (SMILES)": "c1ccc2c(OCCCCCCN3CCCCCC3)cccc2c1", "conditions": "48 h", "IC50": "11.8 µM"}
{"Structure (SMILES)": "Cc1[nH]c(C)c(-c2ccc(C(=O)c3ccc(Cl)cc3)cc2)c(=O)c1Br", "IC50": "> 10 µM"}
{"Structure (SMILES)": "Cc1c(C)c2c(O)cc(O)cc2oc1=O", "test": "MTT", "conditions": "36 h", "IC50": "> 20 µM"}
{"Structure (SMILES)": "C[C@@H](O)C(=O)CCCCCCC(=O)Nc1ccccc1", "test": "XTT", "IC50": "35.6 µM"}
{"Structure (SMILES)": "CCCc1ccc(OCCCCCN2CCCCCC2)cc1", "conditions": "48 h", "IC50": "33.3 µM"}
{"Structure (SMILES)": "CC(=O)Oc1ccc2oc(=O)cc(CSC(C)=O)c2c1", "test": "MTT", "conditions": "36 h", "IC50": "> 20 µM"}
{"Structure (SMILES)": "CCCCCCCCc1c(C)[nH]c(C)c(C#N)c1=O", "IC50": "> 10 µM"}
{"Structure (SMILES)": "O=c1cc(CCl)c2cc(O)ccc2o1", "test": "MTT", "conditions": "36 h", "IC50": "> 20 µM"}
{"Structure (SMILES)": "O=C(c1cc(-c2cccs2)[nH]n1)N1CCN(S(=O)(=O)c2ccc(Cl)s2)CC1", "IC50": "> 10 µM"}
